Measured values reported in ChEMBL document CHEMBL3227986, “Design of species- or isozyme-specific enzyme inhibitors. 1. Effect of thymidine substituents on affinity for the thymidine site of hamster cytoplasmic thymidine kinase” (J Med Chem, 1979).
Values belong to the compound of their own block, whether it stands above or below them. Active and inactive are the calls of the source. No cut-off for these calls is given here.

Experiments:
[1] = molecular target: T1, Thymidine kinase, cytosolic (Homo sapiens) (UniProt P04183); experiment: Inhibition of human cytoplasmic thymidine kinase using [14C]thymidine after 10 mins by liquid scintillation spectrometer analysis relative to control in presence of Mg2+
T1 sequence (whole entry): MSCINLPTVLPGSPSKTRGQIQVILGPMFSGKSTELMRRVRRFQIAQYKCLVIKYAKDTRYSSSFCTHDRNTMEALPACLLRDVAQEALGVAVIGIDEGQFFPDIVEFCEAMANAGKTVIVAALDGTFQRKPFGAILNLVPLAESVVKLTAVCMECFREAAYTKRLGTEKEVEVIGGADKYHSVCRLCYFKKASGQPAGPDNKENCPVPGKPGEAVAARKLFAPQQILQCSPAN

[2] = molecular target: T2, Thymidine kinase, cytosolic (Cricetulus griseus) (UniProt P09768); experiment: Inhibition of thymidine kinase in BHK21 (C13) cells using [14C]thymidine after 10 mins by liquid scintillation spectrometer analysis relative to control in presence of Mg2+; assay type: cell-based; details: Mesocricetus auratus
T2 sequence (whole entry): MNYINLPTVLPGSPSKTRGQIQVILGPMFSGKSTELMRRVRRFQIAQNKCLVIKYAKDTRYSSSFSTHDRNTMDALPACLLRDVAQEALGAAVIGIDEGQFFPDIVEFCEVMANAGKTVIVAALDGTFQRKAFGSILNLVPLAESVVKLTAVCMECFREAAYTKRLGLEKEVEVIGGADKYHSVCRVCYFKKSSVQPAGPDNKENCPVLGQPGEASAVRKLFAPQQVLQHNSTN
Procedure, shortened: (§1)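 BHK21(C13) high-speed supernatant, 10 min at 37 °C, [14C]TMP on DEAE-cellulose disks, scintillation counting. Phosphate donors (nucleoside triphosphates 5 mM, giving 2.5 mM Mg2+ triphosphates) tested with 14.4 μM [14C]thymidine. Inhibitor assays used 0.19 mM [14C]thymidine: 5-iodo nucleosides at 0.19 mM with saturating Mg2+-ATP, or dCTP 5 mM with ATP 5 mM and MgCl2 7.5 mM.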

[3] = molecular target: T3, Thymidine kinase 2, mitochondrial (Homo sapiens) (UniProt O00142); experiment: Inhibition of human mitochondrial thymidine kinase using [14C]thymidine after 10 mins by liquid scintillation spectrometer analysis relative to control in presence of Mg2+
T3 sequence (whole entry): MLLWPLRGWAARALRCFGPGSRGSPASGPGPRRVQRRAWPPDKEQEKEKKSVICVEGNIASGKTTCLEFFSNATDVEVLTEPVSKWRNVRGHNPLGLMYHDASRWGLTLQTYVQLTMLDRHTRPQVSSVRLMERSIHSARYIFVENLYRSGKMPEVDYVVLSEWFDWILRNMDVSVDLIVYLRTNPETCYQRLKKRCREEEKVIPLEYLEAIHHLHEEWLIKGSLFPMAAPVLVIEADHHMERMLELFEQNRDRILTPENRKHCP

[4] = molecular target: T2, Thymidine kinase, cytosolic (Cricetulus griseus); experiment: Activity at thymidine kinase in BHK21 (C13) cells at 60 uM after 30 mins relative to thymidine; assay type: cell-based; details: Mesocricetus auratus
Procedure, shortened: (§2)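 Radiolabeled thymidine or 2'-deoxyuridine derivatives tested as substrates: 40 μL BHK21(C13) 100000g supernatant, Tris-HCl 0.05 M pH 8.0, ATP 5 mM, MgCl2 2.5 mM, no thymidine, 30 min at 37 °C. Products separated by paper electrophoresis in 0.05 M triethylammonium bicarbonate pH 7.6; radioactivity counted in the TMP region.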

[5] = molecular target: T2, Thymidine kinase, cytosolic (Cricetulus griseus); experiment: Effect on thymidine kinase in BHK21 (C13) cells using [14C]thymidine at 5 mM after 10 mins by liquid scintillation spectrometer analysis relative to control in presence of Mg2+; assay type: cell-based; details: Mesocricetus auratus; procedure, shortened: as §1
[6] = molecular target: T1, Thymidine kinase, cytosolic (Homo sapiens); experiment: Effect on human cytoplasmic thymidine kinase using [14C]thymidine at 2 mM after 10 mins by liquid scintillation spectrometer analysis relative to control in presence of Mg2+
[7] = molecular target: T3, Thymidine kinase 2, mitochondrial (Homo sapiens); experiment: Effect on human mitochondrial thymidine kinase using [14C]thymidine at 2 mM after 10 mins by liquid scintillation spectrometer analysis relative to control in presence of Mg2+
[8] = molecular target: T2, Thymidine kinase, cytosolic (Cricetulus griseus); experiment: Inhibition of thymidine kinase in BHK21 (C13) cells using thymidine as substrate assessed as formation of TMP at […]; assay type: cell-based; details: Mesocricetus auratus
[9] = molecular target: T2, Thymidine kinase, cytosolic (Cricetulus griseus); experiment: Inhibition of thymidine kinase in BHK21 (C13) cells using thymidine as substrate assessed as formation of TMP at 1.4 mM; assay type: cell-based; details: Mesocricetus auratus
Procedure, shortened: (§3)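 BHK21(C13) 100000g supernatant in Tris-HCl 0.05 M pH 8.0, ATP 5 mM, MgCl2 2.5 mM, [14C]thymidine 3.6 μM, 10 min at 37 °C. Reaction stopped by boiling; [14C]TMP bound to DEAE-cellulose disks and counted by liquid scintillation, corrected for unincubated blanks.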

[10] = molecular target: T2, Thymidine kinase, cytosolic (Cricetulus griseus); experiment: Inhibition of thymidine kinase in BHK21 (C13) cells using thymidine as substrate assessed as formation of TMP at 0.1 mM; assay type: cell-based; details: Mesocricetus auratus; procedure, shortened: as §3
[11] = molecular target: T2, Thymidine kinase, cytosolic (Cricetulus griseus); experiment: Inhibition of thymidine kinase in BHK21 (C13) cells using thymidine as substrate assessed as formation of TMP at 0.2 mM; assay type: cell-based; details: Mesocricetus auratus; procedure, shortened: as §3
[12] = molecular target: T2, Thymidine kinase, cytosolic (Cricetulus griseus); experiment: Inhibition of thymidine kinase in BHK21 (C13) cells using [14C]thymidine at 100 to 200 uM after 10 mins by liquid scintillation spectrometer analysis relative to control in presence of Mg2+; assay type: cell-based; details: Mesocricetus auratus
[13] = molecular target: T2, Thymidine kinase, cytosolic (Cricetulus griseus); experiment: Inhibition of thymidine kinase in BHK21 (C13) cells using thymidine as substrate assessed as formation of TMP at 3.4 mM; assay type: cell-based; details: Mesocricetus auratus; procedure, shortened: as §3
[14] = molecular target: T2, Thymidine kinase, cytosolic (Cricetulus griseus); experiment: Inhibition of thymidine kinase in BHK21 (C13) cells using thymidine as substrate assessed as formation of TMP at 6.8 mM; assay type: cell-based; details: Mesocricetus auratus; procedure, shortened: as §3
[15] = molecular target: T4, Thymidine kinase, cytosolic (Mus musculus, UniProt P04184); experiment: Competitive inhibition of thymidine kinase in mouse Ehrlich's ascites cells
T4 sequence (P04184 whole entry): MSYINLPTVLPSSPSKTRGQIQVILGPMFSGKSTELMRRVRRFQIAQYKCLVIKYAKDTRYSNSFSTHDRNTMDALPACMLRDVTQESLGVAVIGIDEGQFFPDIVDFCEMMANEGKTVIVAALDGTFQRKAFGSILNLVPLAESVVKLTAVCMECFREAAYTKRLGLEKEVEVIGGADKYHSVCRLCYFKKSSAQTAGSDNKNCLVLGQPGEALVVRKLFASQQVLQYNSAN

[16] = molecular target: T2, Thymidine kinase, cytosolic (Cricetulus griseus); experiment: Activity at thymidine kinase in BHK21 (C13) cells at 400 uM after 30 mins relative to thymidine; assay type: cell-based; details: Mesocricetus auratus; procedure, shortened: as §2
[17] = molecular target: T2, Thymidine kinase, cytosolic (Cricetulus griseus); experiment: Inhibition of thymidine kinase in BHK21 (C13) cells using thymidine as substrate assessed as formation of TMP at 2 mM; assay type: cell-based; details: Mesocricetus auratus; procedure, shortened: as §3
[18] = molecular target: T2, Thymidine kinase, cytosolic (Cricetulus griseus); experiment: Inhibition of thymidine kinase in BHK21 (C13) cells using thymidine as substrate assessed as formation of TMP at 4 mM; assay type: cell-based; details: Mesocricetus auratus; procedure, shortened: as §3
[19] = molecular target: T2, Thymidine kinase, cytosolic (Cricetulus griseus); experiment: Inhibition of thymidine kinase in BHK21 (C13) cells using thymidine as substrate assessed as formation of TMP at 7.2 mM; assay type: cell-based; details: Mesocricetus auratus; procedure, shortened: as §3
[20] = molecular target: T2, Thymidine kinase, cytosolic (Cricetulus griseus); experiment: Inhibition of thymidine kinase in BHK21 (C13) cells using thymidine as substrate assessed as formation of TMP at 14.4 mM; assay type: cell-based; details: Mesocricetus auratus; procedure, shortened: as §3
[21] = molecular target: T2, Thymidine kinase, cytosolic (Cricetulus griseus); experiment: Inhibition of thymidine kinase in BHK21 (C13) cells using [14C]thymidine at 200 uM after 10 mins by liquid scintillation spectrometer analysis relative to control in presence of Mg2+; assay type: cell-based; details: Mesocricetus auratus
[22] = molecular target: T2, Thymidine kinase, cytosolic (Cricetulus griseus); experiment: Inhibition of thymidine kinase in BHK21 (C13) cells using thymidine as substrate assessed as formation of TMP at 0.28 mM; assay type: cell-based; details: Mesocricetus auratus; procedure, shortened: as §3

SMILES: CC[S+]([O-])C[C@H]1O[C@@H](n2cc(C)c(=O)[nH]c2=O)C[C@@H]1O (some centres undefined)
inhibition [8]: 30%
inhibition [9]: 13%

SMILES: O=c1ccn([C@H]2C[C@H](O)[C@@H](CO)O2)c(=O)[nH]1
inhibition [10]: 38%
inhibition [11]: 59%

SMILES: CCOC1N([C@H]2C[C@H](O)[C@@H](CO)O2)C(=O)NC(=O)C1(C)Br (single isomer, unassigned; more polar)
Ki [15]: 24 µM

SMILES: CC(=O)NCC(O)[C@H]1O[C@@H](n2cc(C)c(=O)[nH]c2=O)C[C@@H]1O (stereo in doubt; [14C]4b)
Activity [16]: inactive

SMILES: O=C(CI)NCCC(=O)Nc1cn([C@H]2C[C@H](O)[C@@H](CO)O2)c(=O)[nH]c1=O
inhibition [17]: 22%
inhibition [18]: 36%

SMILES: CCn1c(=O)ccn([C@H]2C[C@H](O)[C@@H](CO)O2)c1=O
inhibition [19]: 24%
inhibition [20]: 45%

SMILES: CCS[C@H]1C[C@H](n2cc(C)c(=O)[nH]c2=O)O[C@@H]1CO
inhibition [9]: 60%
inhibition [22]: 31%

Results, then the compound that gave them:

inhibition [1]: 15%
inhibition [2]: 27%
inhibition [3]: 82%
SMILES: Nc1ccn([C@H]2C[C@H](O)[C@@H](COP(=O)(O)OP(=O)(O)OP(=O)(O)O)O2)c(=O)n1

Activity [4]: < 0.25%
SMILES: CC(=O)NCCCC(=O)Nc1cn([C@H]2C[C@H](O)[C@@H](CO)O2)c(=O)[nH]c1=O

Activity [5]: 6%
Activity [6]: 36%
Activity [7]: 46%
SMILES: Nc1nc(=O)c2ncn([C@@H]3O[C@H](COP(=O)(O)OP(=O)(O)OP(=O)(O)O)[C@@H](O)[C@@H]3O)c2[nH]1

inhibition [12]: Active
SMILES: CCC(=O)NCC(OP(=O)(O)OP(=O)(O)OP(=O)(O)O)[C@H]1O[C@@H](n2cc(C)c(=O)[nH]c2=O)C[C@@H]1O (single isomer, unassigned)

inhibition [12]: Active
SMILES: CCC(=O)NCC(OP(=O)(O)OP(=O)(O)OP(=O)(O)O)[C@H]1O[C@@H](n2cc(C)c(=O)[nH]c2=O)C[C@@H]1O (single isomer, unassigned; more polar)

inhibition [13]: 13%
inhibition [14]: 25%
SMILES: CCNc1cn([C@H]2C[C@H](O)[C@@H](CO)O2)c(=O)[nH]c1=O

inhibition [21]: Active
SMILES: CCNc1cn([C@H]2C[C@H](O)[C@@H](COP(=O)(O)OP(=O)(O)OP(=O)(O)O)O2)c(=O)[nH]c1=O
